Data set [1] can be described thus: Cmax in male Wistar Han rat at 10 mg/kg, po administered as single dose post overnight fasting measured upto 24 hrs by LC-MS/MS analysis. The data set is classed as ADME, organism-based. Further details: route oral, dose 10 mg/kg, time <=24. As to conditions: in vivo. Summed up:
(§1)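 Male Wistar Han rats were given single oral rising doses of 10, 100 or 300 mpk. AUC, Cmax, Tmax and MRT were derived from plasma exposure.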

Data set [2] in a line: Tmax in male Wistar Han rat at 300 mg/kg, po administered as single dose post overnight fasting measured upto 24 hrs by LC-MS/MS analysis. The class given is ADME, organism-based. The note with it: in vivo. Summed up:
as §1

Data set [3] in a line: Tmax in male Wistar Han rat at 10 mg/kg, po administered as single dose post overnight fasting measured upto 24 hrs by LC-MS/MS analysis. The data set is classed as ADME, organism-based. The note with it: in vivo. Summed up: as §1
A short description of data set [4]: MRT in male Wistar Han rat at 10 mg/kg, po administered as single dose post overnight fasting measured upto 24 hrs by LC-MS/MS analysis. The class given is ADME, organism-based. The note with it: in vivo. An outline of the steps:
as §1

Data set [5] can be described thus: Oral bioavailability in Beagle dog at 5 mg/kg post overnight fasting measured upto 24 hrs by LC-MS/MS analysis. The class given is ADME, organism-based, Canis lupus familiaris. As to conditions: in vivo. Summed up: (§2)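 Overnight-fasted male Wistar Han rats or Beagle dogs, two animals per group, 24 h study. IV in 60% PEG200 (rat 2 mg/kg, dog 1 mg/kg). PO in 10% Tween (rat 10 mg/kg, dog 5 mg/kg). Blood sampled up to 24 h, plasma separated by centrifugation, and drug measured by LC/MS. MRT reported for the IV route.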

Data set [6] is described as follows: Cmax in male Wistar Han rat at 300 mg/kg, po administered as single dose post overnight fasting measured upto 24 hrs by LC-MS/MS analysis. As to conditions: in vivo. Set-up: route oral, dose 300 mg/kg, time <=24. The data set is classed as ADME, organism-based. An outline of the steps: as §1
Data set [7] is described as follows: MRT in male Wistar Han rat at 300 mg/kg, po administered as single dose post overnight fasting measured upto 24 hrs by LC-MS/MS analysis. The class given is ADME, organism-based. The note with it: in vivo. Summed up:
as §1

A short description of data set [8]: Tmax in male Wistar Han rat at 100 mg/kg, po administered as single dose post overnight fasting measured upto 24 hrs by LC-MS/MS analysis. The class given is ADME, organism-based. The note with it: in vivo. An outline of the steps:
as §1

Data set [9] in a line: MRT in male Wistar Han rat at 100 mg/kg, po administered as single dose post overnight fasting measured upto 24 hrs by LC-MS/MS analysis. The data set is classed as ADME, organism-based. As to conditions: in vivo. Summed up:
as §1

Data set [10] can be described thus: AUC in male Wistar Han rat at 300 mg/kg, po administered as single dose post overnight fasting measured upto 24 hrs by LC-MS/MS analysis. The class given is ADME, organism-based. Set-up: route oral, dose 300 mg/kg, time <=24. As to conditions: in vivo. Summed up: as §1
The nature of data set [11]: Cmax in Beagle dog at 5 mg/kg, po administered post overnight fasting measured upto 24 hrs by LC-MS/MS analysis. The class given is ADME, organism-based, Canis lupus familiaris. Further details: route oral, dose 5 mg/kg, time <=24. As to conditions: in vivo. An outline of the steps:
as §2

A short description of data set [12]: AUC in Beagle dog at 5 mg/kg, po administered post overnight fasting measured upto 24 hrs by LC-MS/MS analysis. The data set is classed as ADME, organism-based, Canis lupus familiaris. Set-up: route oral, dose 5 mg/kg, time <=24. As to conditions: in vivo. An outline of the steps: as §2
The nature of data set [13]: Cmax in male Wistar Han rat at 100 mg/kg, po administered as single dose post overnight fasting measured upto 24 hrs by LC-MS/MS analysis. The class given is ADME, organism-based. Set-up: route oral, dose 100 mg/kg, time <=24. As to conditions: in vivo. An outline of the steps: as §1
Data set [14] can be described thus: Drug concentration in Beagle dog at 5 mg/kg, po measured after 24 hrs by LC/MS analysis. The data set is classed as ADME, organism-based, Canis lupus familiaris. The note with it: in vivo, read-out: Drug uptake. Summed up:
as §2

Data set [15] in a line: AUC in male Wistar Han rat at 100 mg/kg, po administered as single dose post overnight fasting measured upto 24 hrs by LC-MS/MS analysis. Set-up: route oral, dose 100 mg/kg, time <=24. The data set is classed as ADME, organism-based. The note with it: in vivo. Summed up: as §1
Data set [16] in a line: Clearance in Beagle dog at 1 mg/kg, iv administered post overnight fasting measured upto 24 hrs by LC-MS/MS analysis. The class given is ADME, organism-based, Canis lupus familiaris. The note with it: in vivo. An outline of the steps: as §2
A short description of data set [17]: AUC in male Wistar Han rat at 10 mg/kg, po administered as single dose post overnight fasting measured upto 24 hrs by LC-MS/MS analysis. The data set is classed as ADME, organism-based. Set-up: route oral, dose 10 mg/kg, time <=24. The note with it: in vivo. Summed up:
as §1

A short description of data set [18]: Mean residence time in Beagle dog at 1 mg/kg, iv administered post overnight fasting measured upto 24 hrs by LC-MS/MS analysis. As to conditions: in vivo.

The structures appear in SMILES notation.

By Cmax is commonly meant the maximum level reached in the sampled fluid or tissue. Usually Tmax stands for the time at which the peak concentration occurs. For orientation: MRT means a mean duration of stay, worked out from the concentration-time curve. For orientation: bioavailability means dose-corrected exposure relative to a reference, in per cent. As usually defined, the AUC is concentration integrated over time. One may read the clearance as the volume of plasma or blood freed of the substance per unit of time. Low values mean a low capacity for elimination, high ones a high capacity for elimination. As to `COC(=O)N[C@H](C(=O)N1CCC[C@H]1c1ncc(-c2cc(F)c3c(c2)OC(c2ccc4c(c2)OCCC4)n2c-3cc3cc(-c4cnc([C@@H]5CCCN5C(=O)[C@@H](NC(=O)OC)C(C)C)[nH]4)ccc32)[nH]1)C(C)C.Cl.Cl` (stereo partly drawn), the Cmax in [1] was found to be 40 nM; in data set [6] it was 400 nM; in [11], 1220 nM; in [13], 350 nM. Further, the figures for the Tmax in data set [2], in data set [3] and in [8] were 8 h, 5 h and 5 h, respectively. Further, the MRT stood at 8.5 h in data set [4], 11 h in [7], 13 h in data set [9] and 11.4 h in [18]. For the same compound, the bioavailability in [5] amounted to 16%. For the same compound, the AUC at 24 h stood at 4.9 µM·h in data set [10], 6.92 µM·h in data set [12], 5.9 µM·h in data set [15] and 0.42 µM·h in data set [17]. Besides, the concentration at 24 h in [14] amounted to 51 nM. In data set [16], this compound yielded a clearance of 2 mL/min/kg.

Source of the values: ChEMBL document CHEMBL4715796, “Discovery of Chromane Containing Hepatitis C Virus (HCV) NS5A Inhibitors with Improved Potency against Resistance-Associated Variants” (J Med Chem, 2016).
